From ChEMBL document CHEMBL1944511, “Bakuchiol derivatives as novel and potent cytotoxic agents: a report” (Eur J Med Chem, 2012)
Activity calls are given as the source filed them. The rule behind the calls is not given here.

What was measured:
PC-3 [1] = assay: Growth inhibition of human PC3 cells at 20 uM after 48 hrs by sulpharhodamine B assay; type: functional; conditions: PC-3, 48 h, read-out: GI
Outline: (§1)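 This is the SRB protein-stain assay on adherent cells in RPMI-1640/MEM with 10% FCS. Each compound in DMSO (vehicle <0.2%) was applied at a single fixed concentration for 48 h. Cells were fixed with TCA and stained with SRB, and the dye was solubilised in Tris and read at 570/620 nm. Percent growth inhibition is relative to vehicle-treated controls, reported as mean ± SD of three experiments run in triplicate.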

HL-60 [2] = assay: Induction of apoptosis in human HL60 cells assessed as increase in […] sub-G0 fraction at 20 uM by propidium iodide staining-based flow cytometric analysis (reference value: 6%); type: functional
HL-60 [3] = assay: Induction of apoptosis in human HL60 cells assessed as loss of mitochondrial membrane potential at 1 uM after 24 hrs by rodamine-123 staining-based flow cytometric analysis (reference value: 6%); type: functional
OVCAR-5 = assay: Growth inhibition of human OVCAR5 cells at 50 uM after 48 hrs by sulpharhodamine B assay; type: functional; conditions: OVCAR-5, 48 h, read-out: GI; outline: as §1
HEp-2 [4] = assay: Growth inhibition of human Hep2 cells at 30 uM after 48 hrs by sulpharhodamine B assay; type: functional; conditions: HEp-2, 48 h, read-out: GI; outline: as §1
A549 = assay: Cytotoxicity against human A549 cells after 48 hrs by sulpharhodamine B assay; type: functional, cell-based; conditions: A549, 48 h
Outline: (§2)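 Cells were grown in RPMI-1640/MEM with 10% FCS and penicillin/streptomycin at 37 °C under 5% CO2, then seeded and left to adhere overnight. Analogs in DMSO (vehicle <0.2%) were added at several concentrations for 48 h. Cells were fixed with cold 50% TCA, stained with 0.4% SRB in 1% acetic acid, solubilised in 10 mM Tris, and read at OD 570/620 nm. IC50 came from non-linear regression.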

HL-60 [5] = assay: Induction of apoptosis in human HL60 cells assessed as loss of mitochondrial membrane potential at 10 uM after 24 hrs by rodamine-123 staining-based flow cytometric analysis (reference value: 6%); type: functional
DU-145 = assay: Growth inhibition of human DU145 cells at 10 uM after 48 hrs by sulpharhodamine B assay; type: functional; conditions: DU-145, 48 h, read-out: GI; outline: as §1
HCT-15 [6] = assay: Growth inhibition of human HCT15 cells at 20 uM after 48 hrs by sulpharhodamine B assay; type: functional; conditions: HCT-15, 48 h, read-out: GI; outline: as §1
THP-1 [7] = assay: Growth inhibition of human THP1 cells at 5 uM after 48 hrs by sulpharhodamine B assay; type: functional; conditions: THP-1, 48 h, read-out: GI
Outline: (§3)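 Cells grown in RPMI-1640/MEM with 10% FCS, penicillin/streptomycin, 37 °C, 5% CO2. Seeded in 96-well plates, allowed to adhere overnight, then exposed 48 h to analogs in DMSO (vehicle <0.2% in controls). TCA-fixed, stained with 0.4% SRB in 1% acetic acid, dye solubilized in 10 mM Tris base, OD 570 nm (ref 620 nm). Mean ± SD of three experiments run in triplicate.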

PC-3 [8] = assay: Growth inhibition of human PC3 cells at 5 uM after 48 hrs by sulpharhodamine B assay; type: functional; conditions: PC-3, 48 h, read-out: GI; outline: as §3
HL-60 [9] = assay: Induction of apoptosis in human HL60 cells assessed as loss of mitochondrial membrane potential at 5 uM after 24 hrs by rodamine-123 staining-based flow cytometric analysis (reference value: 6%); type: functional
IMR-32 [10] = assay: Growth inhibition of human IMR32 cells at 30 uM after 48 hrs by sulpharhodamine B assay; type: functional; conditions: IMR-32, 48 h, read-out: GI; outline: as §1
HL-60 [11] = assay: Cytotoxicity against human HL60 cells by MTT assay; type: functional, cell-based; conditions: TDE = time-dependent effect
Outline: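 Exponentially growing HL-60 cells (1.5×10^4 per well) in 96-well plates were exposed to a range of compound concentrations in DMSO, with vehicle-only controls. MTT (2.5 mg/mL stock) was added for 3–4 h at 37 °C, and formazan was dissolved in DMSO and read at OD 570/620 nm. […] Data are mean ± SD of n = 6 wells from two experiments.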

IMR-32 [12] = assay: Growth inhibition of human IMR32 cells at 20 uM after 48 hrs by sulpharhodamine B assay; type: functional; conditions: IMR-32, 48 h, read-out: GI; outline: as §1
HL-60 [13] = assay: Induction of apoptosis in human HL60 cells assessed as increase in […] sub-G0 fraction at 10 uM by propidium iodide staining-based flow cytometric analysis (reference value: 6%); type: functional
HL-60 [14] = assay: Induction of apoptosis in human HL60 cells assessed as DNA fragmentation after 24 hrs by agarose gel electrophoresis; type: functional, cell-based
Outline: (§4)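 HL-60 cells (2×10^6/well/2 mL) treated 24 h in 6-well plates. DNA extracted with phenol:chloroform:isoamyl alcohol, ethanol-precipitated, run on 1% agarose at 80 V for 1.5 h in TAE.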

HL-60 [15] = assay: Induction of apoptosis in human HL60 cells assessed as increase in […] sub-G0 fraction at 1 uM by propidium iodide staining-based flow cytometric analysis (reference value: 6%); type: functional
MCF7 [16] = assay: Growth inhibition of human MCF7 cells at 50 uM after 48 hrs by sulpharhodamine B assay; type: functional; conditions: MCF7, 48 h, read-out: GI; outline: as §1
HEp-2 [17] = assay: Growth inhibition of human Hep2 cells at 20 uM after 48 hrs by sulpharhodamine B assay; type: functional; conditions: HEp-2, 48 h, read-out: GI; outline: as §1
HCT-15 [18] = assay: Cytotoxicity against human HCT15 cells after 48 hrs by sulpharhodamine B assay; type: functional, cell-based; conditions: HCT-15, 48 h; outline: as §2
THP-1 [19] = assay: Cytotoxicity against human THP1 cells after 48 hrs by sulpharhodamine B assay; type: functional, cell-based; conditions: THP-1, 48 h; outline: as §2
MCF7 [20] = assay: Growth inhibition of human MCF7 cells at 10 uM after 48 hrs by sulpharhodamine B assay; type: functional; conditions: MCF7, 48 h, read-out: GI; outline: as §1
THP-1 [21] = assay: Growth inhibition of human THP1 cells at 50 uM after 48 hrs by sulpharhodamine B assay; type: functional; conditions: THP-1, 48 h, read-out: GI; outline: as §3
IMR-32 [22] = assay: Growth inhibition of human IMR32 cells at 10 uM after 48 hrs by sulpharhodamine B assay; type: functional; conditions: IMR-32, 48 h, read-out: GI; outline: as §1
HL-60 [23] = assay: Induction of apoptosis in human HL60 cells assessed as increase in […] sub-G0 fraction at 5 uM by propidium iodide staining-based flow cytometric analysis (reference value: 6%); type: functional
PC-3 [24] = assay: Cytotoxicity against human PC3 cells after 48 hrs by sulpharhodamine B assay; type: functional, cell-based; conditions: PC-3, 48 h; outline: as §2
HL-60 [25] = assay: Induction of apoptosis in human HL60 cells assessed as DNA fragmentation at 40 uM after 24 hrs by agarose gel electrophoresis; type: functional, cell-based; outline: as §4
HL-60 [26] = assay: Induction of apoptosis in human HL60 cells assessed as DNA fragmentation at 20 uM after 24 hrs by agarose gel electrophoresis; type: functional, cell-based; outline: as §4

Row | Structure (SMILES) | inhibition of growth at 20 µM (PC-3 [1]) [%] | Activity (HL-60 [2]) [%] | Activity (HL-60 [3]) [%] | inhibition of growth at 50 µM (OVCAR-5) [%] | inhibition of growth at 30 µM (HEp-2 [4]) [%] | IC50 (A549) [µM] | Activity (HL-60 [5]) [%] | inhibition of growth at 10 µM (DU-145) [%] | inhibition of growth at 20 µM (HCT-15 [6]) [%] | inhibition of growth at 5 µM (THP-1 [7]) [%] | inhibition of growth at 5 µM (PC-3 [8]) [%] | Activity (HL-60 [9]) [%] | inhibition of growth at 30 µM (IMR-32 [10]) [%] | Activity (HL-60 [11]) | inhibition of growth at 20 µM (IMR-32 [12]) [%] | Activity (HL-60 [13]) [%] | Activity (HL-60 [15]) [%] | inhibition of growth at 50 µM (MCF7 [16]) [%] | inhibition of growth at 20 µM (HEp-2 [17]) [%] | IC50 (HCT-15 [18]) [µM] | further results
1 | COc1ccc(/C=C/[C@](C)(/C=C/c2ccc(O)cc2)CCC=C(C)C)cc1 | 58 | 54 | 14.4 | 67 | 45 | 12 | 46.4 | 57 | 61 | 53 | 23 | 20.6 | 51 | tde | 40 | 41 | 5 | 77 | 58 | 13 | Activity (HL-60 [14]): Dose-dependent effect; IC50 (THP-1 [19]): 4.2 µM; inhibition of growth at 10 µM (MCF7 [20]): 37%; inhibition of growth at 50 µM (THP-1 [21]): 86%; inhibition of growth at 10 µM (IMR-32 [22]): 32%; Activity (HL-60 [23]): 8%; IC50 (PC-3 [24]): 15 µM
2 | CC1C(C(C)(C)O)CCC1(C)/C=C/c1ccc(O)cc1 (stereo not given) | 57 | 48 | 12.4 | 75 | 53 | 17 | 31.7 | 50 | 63 | 54 | 24 | 17.9 | 57 | tde | 62 | 34 | 8 | 79 | 50 | 13 | Activity (HL-60 [25]): Active; IC50 (THP-1 [19]): 3.5 µM; inhibition of growth at 10 µM (MCF7 [20]): 32%; inhibition of growth at 50 µM (THP-1 [21]): 93%; Activity (HL-60 [26]): Active; inhibition of growth at 10 µM (IMR-32 [22]): 50%; Activity (HL-60 [23]): 12%; IC50 (PC-3 [24]): 19 µM
